We go through nine compounds from paper PMC10286098 (ACS Omega, 2023).

The structures appear in SMILES notation. “And” between values parts separate entries of the source, which are not always exact repeats. Identical values can stand only once. Like-named read-outs stand apart in the source and are kept apart here.

As a reminder, the IC50 is the concentration that inhibits the measured activity by half. A lower IC50 goes with greater potency.

Data set [1] has as its system A549 cells.
Data set [2] concerns H1975 cells.
Data set [3] addresses hDHODH (Homo sapiens, UniProt Q02127). In words: hDHODH fluorescence-based. The format is biochemical. The following applies: for IC50: IC50 over hDHODH, fluorescence-based assay, 10-dose, 3-fold dilution from 10 μM; for fold of the reported DHODH inhibitory activity of Leflunomide: versus Leflunomide 600 nM. The method in brief: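 Contract-run assay in which human DHODH oxidizes L-DHO to orotate, coupled to resazurin conversion to resorufin. Test compounds were run as 10 doses in singlet, with 3-fold dilutions from 10 μM. Reactions ran 60 min at room temperature. Orotate stop mix (5 mM final) was added, then resorufin fluorescence was read.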

The test system of data set [4] is MRC-5 cells. The following applies: MRC-5 normal lung cells, WST-1, mean ± standard error.
Data set [5] concerns H1299 cells.
[6] abbreviates: A549 cells, WST-1, 24 h, mean ± standard error.
Setting [7] is: H1975 cells, WST-1, 24 h, mean ± standard error.
Where [8] appears, read: H1299 cells, WST-1, 24 h, mean ± standard error.

Chain of hDHODH (Q02127 whole entry): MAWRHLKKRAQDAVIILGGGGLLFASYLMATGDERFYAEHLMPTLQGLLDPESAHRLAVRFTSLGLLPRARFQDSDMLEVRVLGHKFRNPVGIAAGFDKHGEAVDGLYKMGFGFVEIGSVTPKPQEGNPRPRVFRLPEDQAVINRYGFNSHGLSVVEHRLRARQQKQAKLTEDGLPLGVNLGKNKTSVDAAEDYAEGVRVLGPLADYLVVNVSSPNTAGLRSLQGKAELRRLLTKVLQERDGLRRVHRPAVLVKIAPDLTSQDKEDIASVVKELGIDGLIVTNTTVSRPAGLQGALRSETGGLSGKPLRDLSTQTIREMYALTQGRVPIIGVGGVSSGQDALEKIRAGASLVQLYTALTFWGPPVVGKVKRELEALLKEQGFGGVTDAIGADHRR

With `O=C(Nc1cccc(C(F)(F)F)c1)c1c[nH]c2ccc(Nc3ccc([N+](=O)[O-])cc3)cc12` [compound 5c, 5-((4-Nitrophenyl)amino)-N-(3-(trifluoromethyl)phenyl)-1H-indole-3-carboxamide], the TC50 in data set [1] (setting [6]) is 11 ± 0.5 µM; in data set [2] (setting [7]), 15 ± 1.0 µM; in data set [4], 17 ± 0.3 µM; in data set [5] (setting [8]), 11 ± 0.3 µM. The IC50 in data set [3] came out at 0.421 µM. Further, in data set [3], the “fold of the reported DHODH inhibitory activity of Leflunomide” value is reported as 1.5 fold.
Turning to `O=C(Nc1cccc(C(F)(F)F)c1)c1c[nH]c2ccc(-c3cccc(CN4CCOCC4)c3)cc12` [compound 4a, 5-(3-(Morpholinomethyl)phenyl)-N-(3-(trifluoromethyl)phenyl)-1H-indole-3-carboxamide], the TC50 came out at 13 ± 0.3 µM in data set [1] (setting [6]), 23 ± 2.0 µM in data set [2] (setting [7]), 17 ± 3.0 µM in data set [4] and 13 ± 0.1 µM in data set [5] (setting [8]). The half-maximal inhibitory concentration (IC50) in data set [3] is 1.2 µM and 1.21 µM.
For `O=C(Nc1cccc(C(F)(F)F)c1)c1c[nH]c2ccc(Nc3ccc(O)cc3)cc12` [5a, 5-((4-Hydroxyphenyl)amino)-N-(3-(trifluoromethyl)phenyl)-1H-indole-3-carboxamide], the TC50 in data set [1] (setting [6]) stood at 32 ± 0.9 µM; in data set [2] (setting [7]) it was 33 ± 2.0 µM; in data set [5] (setting [8]), 33 ± 0.7 µM.
For `COc1ccc(Nc2ccc3[nH]cc(C(=O)Nc4cccc(C(F)(F)F)c4)c3c2)cc1OC` [compound 5b, 5-((3,4-Dimethoxyphenyl)amino)-N-(3-(trifluoromethyl)phenyl)-1H-indole-3-carboxamide], in that order: 19 ± 0.4 µM, 25 ± 5.0 µM and 16 ± 0.6 µM.
For the compound `O=C(Nc1cccc(C(F)(F)F)c1)c1c[nH]c2ccc(Br)cc12` [compound 3, 5-Bromo-N-(3-(trifluoromethyl)phenyl)-1H-indole-3-carboxamide], the TC50 in data set [1] (setting [6]) was determined as 22 ± 1.0 µM; in data set [2] (setting [7]) it was 28 ± 2.0 µM; in data set [4] it was 45 ± 8.0 µM; in data set [5] (setting [8]) it was 27 ± 0.8 µM. In data set [3], the half-inhibitory concentration (IC50) was determined as 0.195 µM. Further, the “fold of the reported DHODH inhibitory activity of Leflunomide” value in data set [3] is recorded as 3 fold.
Regarding `Cc1oncc1C(=O)Nc1ccc(C(F)(F)F)cc1` [Leflunomide, reference compound], the TC50 in data set [1] was 100 < TC50 <300 μM; in data set [2] it was 100 < μM; in data set [4], 300 < μM; in data set [5], 300 < μM.
Regarding `CNC(=O)c1cc(Oc2ccc(NC(=O)Nc3ccc(Cl)c(C(F)(F)F)c3)c(F)c2)ccn1` [Regorafenib, reference compound], the “decrease of cell viability” value is recorded as “more than 50%” in data set [1] (A549, 100 μM, 24 h, preliminary screening (Figure S1)); “more than 50%” in data set [2] (H1975, 100 μM, 24 h, preliminary screening (Figure S1)); “more than 50%” in data set [5] (H1299, 100 μM, 24 h, preliminary screening (Figure S1)). For the same compound, the TC50 was found to be 13 ± 0.8 µM in data set [1] (setting [6]), 16 ± 0.5 µM in data set [2] (setting [7]), 18 ± 2.0 µM in data set [4] and 10 ± 0.4 µM in data set [5] (setting [8]).
As to `O=C(Nc1cccc(C(F)(F)F)c1)c1c[nH]c2ccc(Nc3cccc([N+](=O)[O-])c3)cc12` [5d, 5-((3-Nitrophenyl)amino)-N-(3-(trifluoromethyl)phenyl)-1H-indole-3-carboxamide], the values for the TC50 in data set [1] (setting [6]), in data set [2] (setting [7]) and in data set [5] (setting [8]) were 16 ± 0.4 µM, 29 ± 4.0 µM and 18 ± 0.5 µM, respectively.
The matching figures for `COc1ccc(-c2ccc3[nH]cc(C(=O)Nc4cccc(C(F)(F)F)c4)c3c2)cc1` [4b, 5-(4-Methoxyphenyl)-N-(3-(trifluoromethyl)phenyl)-1H-indole-3-carboxamide]: 17 ± 0.5 µM, 35 ± 4.0 µM and 17 ± 0.3 µM.
